Bioassay records (PubChem BioAssay)
The entries come from a sample that favours hits as a whole.
S100A4 MyoIIA: inhibitors of S100A4-myosin IIA peptide binding, primary screen, biochemical, fluorescence polarization, TAMRA-MyoIIA peptide; inhibition, % at 10.7 µM; AID 652163, 2013; 0.14% of 360,000 active;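 active = mean inhibition of at least 70% across replicates, with every replicate also reaching that level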
Target sequence (P26447 whole entry, looked up): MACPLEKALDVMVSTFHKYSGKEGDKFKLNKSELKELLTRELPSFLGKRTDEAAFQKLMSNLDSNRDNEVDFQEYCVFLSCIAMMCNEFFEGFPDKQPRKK
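System – human S100A4 monomer protein, biochemical binding assay · Buffer or medium – Calcium-containing HEPES buffer, pH 7.2 · Timing – 5 min between mix addition and reading · Also added – TAMRA-labelled myosin IIA heavy-chain peptide probe, 5 nM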
PDI inh: inhibitors of human PDI, primary screen, biochemical, turbidity, single point, plate reader; Protein disulfide-isomerase (Homo sapiens), P07237; PDI insulin aggregation turbidity, A650, 90 min; inhibition, % at 10 µM; 0.052% of 350,000 active; AID 588391, 2011;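 active = mean inhibition across replicates of 30% or more, whatever share of single replicates reach that level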
ERp5 block: inhibitors of ERp5-driven insulin aggregation, primary screen, biochemical, turbidity, absorbance 650 nm, single point | inhibition, % at 9.99 µM | AID 651711, 2012 | Protein disulfide-isomerase A6 (Homo sapiens), Q15084 | 90 min | 0.05% of 350,000 active;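 active = mean replicate inhibition above about 25%, with every replicate also reaching it, limit read from the data, passing the limit was not always enough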
Target sequence (Q15084 whole entry, looked up): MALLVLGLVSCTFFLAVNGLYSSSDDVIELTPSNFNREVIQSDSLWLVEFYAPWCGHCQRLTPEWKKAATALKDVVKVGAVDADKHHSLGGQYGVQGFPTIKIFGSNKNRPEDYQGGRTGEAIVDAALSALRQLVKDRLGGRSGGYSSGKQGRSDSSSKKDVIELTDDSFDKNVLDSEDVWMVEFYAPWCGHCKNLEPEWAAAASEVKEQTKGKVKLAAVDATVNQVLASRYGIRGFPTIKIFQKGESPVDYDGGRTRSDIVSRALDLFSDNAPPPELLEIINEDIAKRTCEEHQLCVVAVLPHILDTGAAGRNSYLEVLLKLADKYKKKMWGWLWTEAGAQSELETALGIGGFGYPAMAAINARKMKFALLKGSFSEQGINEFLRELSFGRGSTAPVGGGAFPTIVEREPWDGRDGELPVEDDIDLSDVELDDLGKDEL
FGF22 binding-1: binders of human FGF22 protein, primary screen, FGF22 synaptogenesis inhibitor project, biophysical, thermal shift, single point; 1.5% of 340,000 active; Fibroblast growth factor 22 (Homo sapiens), Q9HCT0; AID 651658, 2012; recombinant FGF22 thermal shift, SYPRO orange fluorescence; percent of sucrose octasulfate shift, DMSO zero; activity (Tm shift, normalised), % at 9.99 µM;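 active = mean Tm shift, scaled 0 neutral to 100 positive control, at about 1.3% or above, every replicate too, limit read from the data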
ERAP1 inh: human ERAP1 aminopeptidase inhibitors, primary screen, biochemical, single point, plate reader. Endoplasmic reticulum aminopeptidase 1 (Homo sapiens), Q9NZ08. recombinant ERAP1, Leu-AMC fluorescence, 60 min. inhibition, % at 10.7 µM. 0.15% of 340,000 active;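 active = mean replicate inhibition of at least 30%, or all replicates individually reaching that 30% level; inactive = mean below 30% and not every replicate reaching it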;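 also: 0% = neutral control wells and 100% = L-leucinethiol positive control wells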
FGF22 binding-2: binders of human FGF22 protein, dose response, FGF22 synaptogenesis inhibitor project, biophysical, thermal shift, cherry-pick retest; shares compounds with FGF22 binding-1; recombinant FGF22 thermal shift, SYPRO orange fluorescence; thermal shift activity, °C (ΔTm) at 38 µM; 2% of 1,000 active;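 active = fitted rise in melting shift crosses a set limit at or below the top valid dose tested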
SYPRO no-protein: compound-only thermal shift signal without protein, dose response, artefact control for FGF22 binder project, biochemical, cherry-picked samples, RT-PCR instrument. shares compounds with FGF22 binding-1. compound-only SYPRO orange thermal shift counter-screen, no protein. AC50, µM (doses to about 38 µM). 2% of 1,000 active. AID 743019, 2013;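 active = rising signal whose fitted curve reaches the 0.54 level within the top valid dose, showing a melting point, actives reach about 13 µM in these data; inactive = the rest, including activity in the opposite direction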; also: value is where the raw curve crosses a fixed level and not half-maximal
Starred values were filed as active, the others as inactive; i = inactive; nt = no result given; [ ] = dose if it differs, or a comment.

SMILES	S100A4 MyoIIA	PDI inh	ERp5 block	FGF22 binding-1	ERAP1 inh	FGF22 binding-2	SYPRO no-protein
COc1cccc(S(=O)(=O)Nc2ccc3c(c2)[C@@H]2C[C@H](CC(=O)NC4CCCCC4)O[C@@H](CO)[C@@H]2O3)c1	-5	nt	-1	1.6*	-5	0.14	i
Cc1cc(C)nc(-n2ncc(C#N)c2N)n1	1	5	2	0	8	nt	nt
Cn1cnc(C(=O)N2CCN(c3ccccc3)CC2)c1C(=O)N1CCN(c2ccccc2)CC1	-7	-1	-5	0	21	nt	nt
CCC(=O)N1[C@H](CO)[C@@H](c2ccccc2)C12CN(C(=O)c1cnccn1)C2	7	nt	2	1.3*	2	-0.085	i
Cc1noc(C)c1NC(=O)Nc1ccc2c(c1)CC(=O)N([C@@H](C)CO)C[C@H](C)[C@@H](CN(C)Cc1ccc3c(c1)OCO3)O2	-11	nt	4	1.5*	-1	0.13	i
Cc1ccc(-c2n[nH]c(=S)n2/N=C/c2c(C)[nH]n(-c3ccccc3)c2=O)cc1	-21	25	2	2.7*	0	-0.001	i
CCn1nc(C)cc1-c1n[nH]c(=S)n1N	nt	6	nt	nt	nt	nt	nt
Nc1n[nH]c2ccccc12	-4	-11	2	0	-1	nt	nt
O=C(N[C@H]1C=C[C@H](CC(=O)N2CCCCC2)O[C@H]1CO)c1cccc(F)c1	-40	nt	0	1.5*	0	nt	i
COC(=O)c1cc2c(c3c4cc(C)ccc4n(C(=O)c4ccccc4)c13)C(=O)N(Cc1ccccc1)C2	-5	nt	-6	0	-5	nt	nt
Cc1nc2ccccc2c2oc(C(=O)NCc3ccc4c(c3)OCO4)cc12	-5	nt	2	11*	-3	-4.6[19.5 µM]	6.3µM*
COc1cc(NS(=O)(=O)c2ccc(NS(=O)(=O)c3ccc(NC(C)=O)cc3)cc2)nc(OC)n1	-5	-4	1	1.4*	-4	0.12	i
Cn1ncc2c(Nc3ccc(Cl)c(Cl)c3)ncnc21	-1	-7	2	9.1*	0	0.15	i
CN1CCN(C(=O)C[C@H]2C=C[C@@H](NC(=O)c3ccc4c(c3)OCO4)[C@H](CO)O2)CC1	5	nt	3	1.2*	-1	0.14[42 µM]	i
O=[N+]([O-])c1ccc(N/N=C/c2ccc[nH]2)cc1	-15	-6	3	3.1*	4	0.23	i
Oc1cc(O)cc(C=Cc2ccc(O)c(O)c2)c1	-2	nt	-1	2.0*	31*	0.073	i
C[C@H](CO)N1C[C@H](C)[C@@H](CN(C)S(=O)(=O)c2ccccc2)Oc2ccc(NC(=O)C3CCCCC3)cc2CC1=O	0	nt	0	0	0	nt	nt
COc1ccccc1-c1cnc2c(c1)C(=O)N([C@H](C)CO)C[C@H](C)[C@@H](CN(C)C(=O)c1cccnc1)O2	-3	nt	5	0	-3	nt	nt
CC(C)NC(=O)Nc1ccc2c(c1)C(=O)N([C@H](C)CO)C[C@@H](C)[C@@H](CN(C)C(=O)Nc1ccccc1)OCCCC[C@@H](C)O2	10	nt	-4	2.6*	2	0.013	i
COc1ccc(/C=C2\SC(=S)NC2=O)cc1OS(=O)(=O)c1ccc(NC(C)=O)cc1	-4	9	1	0	12	nt	nt
O=C(NNC(=S)NC(=O)c1ccc(F)cc1)c1cccnc1	6	-10	5	0	-1	nt	nt
Cc1ccc(NC(=O)C2CCCN2C(=O)Oc2ccccc2)c(C)c1 (configuration not stated)	-1	5	5	2.2*	3	-0.007	i
CCc1cccc(C)c1NC(=O)C1CCN(C(=O)c2ccc([N+](=O)[O-])cc2)CC1	0	3	0	0	7	nt	nt
Cc1ccc(CNC(=O)CSc2nnc3n2CCCCC3)cc1	-1	-5	2	0	2	nt	nt
COCc1ccc(C(=O)N2CCCC(N(C)CCc3ccccc3)C2)s1 (configuration not stated)	2	3	2	0	-5	nt	nt
SMILES	S100A4 MyoIIA	PDI inh	ERp5 block	FGF22 binding-1	ERAP1 inh	FGF22 binding-2	SYPRO no-protein
CC(=O)c1sc(NC(=O)c2cc(=O)c3ccccc3o2)nc1C	-9	0	5	5.1*	1	-0.077	i
CCCNC(=O)N1[C@@H]2CN(C(=O)c3ccccc3)c3ccccc3[C@@H]2[C@@H]1CO	nt	nt	nt	1.8*	nt	0.23[42 µM]	i
CCn1c2ccccc2c2cc(/C=C(/C#N)C(N)=S)ccc21	8	-1	-8	0	3	nt	nt
C[C@H](CO)N1C[C@H](C)[C@H](CN(C)C)Oc2ccc(NC(=O)NC3CCCCC3)cc2CC1=O	6	nt	-1	2.0*	-2	0.097[42 µM]	i
COCCN(C(=O)c1csnn1)C(C(=O)NC1CCCCC1)c1ccc(C)cc1 (configuration not stated)	4	-13	2	0	0	nt	nt
CNC(=O)C[C@@H]1CC[C@@H]2[C@@H](COc3ccc(NS(=O)(=O)c4ccccc4C)cc3C(=O)N2C)O1	-3	nt	0	20*	-1	-0.018[42 µM]	i
C[C@@H]1CN([C@H](C)CO)C(=O)c2cc(NS(C)(=O)=O)ccc2O[C@@H](C)CCCCO[C@H]1CN(C)Cc1ccncc1	0	nt	-1	1.7*	-6	-0.013[42 µM]	i
C[C@H](CO)N1C[C@H](C)[C@H](CN(C)C(=O)Nc2ccc(F)cc2)Oc2ccc(NC(=O)CCCCCC(=O)Nc3ccccc3N)cc2C1=O	4	nt	0	0	1	nt	nt
Cn1ccc(/C=N/N=C2/NC(=O)CS2)n1	2	-3	6	0	3	nt	nt
COC(=O)c1nnn(CC(=O)NC(=O)Nc2ccccc2F)c1C(=O)OC	-1	1	-3	1	nt	nt	nt
O=C(CSc1nnc(NC(=O)c2ccco2)s1)Nc1cccc(F)c1	-1	-19	-7	0	0	nt	nt
COc1ccccc1NC(=O)N[C@@H]1CC[C@@H](CCn2cc(-c3ccccc3OC)nn2)O[C@@H]1CO	2	nt	0	1.7*	1	0.038	i
O=C(CCS(=O)(=O)c1ccccc1)Nc1cccc(-c2nc3ccccc3s2)c1	-3	-5	-10	1	0	nt	nt
